Assay outcomes (PubChem)
DENV2 CPE rescue = inhibitors of DENV2 cytopathic effect, primary screen, cell-based, plate reader, single concentration; DENV2-infected cells, cytopathic effect rescue; CPE inhibition, % at 9.99 µM; hit rate 1.7% among 350,000; AID 651640, 2012; in the data active = CPE inhibition above about 20%, passing the limit was not always enough; inconclusive = no clear call, values can overlap the other calls; tested in BHK-21 cells
E-sel inducer = E-selectin induction in HUVECs, primary screen, imaging, HUVEC, immunofluorescence imaging, single point. P16581. normalized: neutral wells 0, TNF-alpha wells 100. activation, % at 7.58 µM. hit rate 0.37% among 260,000;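 active = mean E-selectin-positive cell signal at least 10% of the positive control, reached in at least 60% of replicates, without over 20% cell loss; inconclusive = no rule given, readout overlaps actives, possibly toxicity-flagged; inactive = the rest, including those meeting only one limit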
Target sequence (P16581 whole entry, looked up): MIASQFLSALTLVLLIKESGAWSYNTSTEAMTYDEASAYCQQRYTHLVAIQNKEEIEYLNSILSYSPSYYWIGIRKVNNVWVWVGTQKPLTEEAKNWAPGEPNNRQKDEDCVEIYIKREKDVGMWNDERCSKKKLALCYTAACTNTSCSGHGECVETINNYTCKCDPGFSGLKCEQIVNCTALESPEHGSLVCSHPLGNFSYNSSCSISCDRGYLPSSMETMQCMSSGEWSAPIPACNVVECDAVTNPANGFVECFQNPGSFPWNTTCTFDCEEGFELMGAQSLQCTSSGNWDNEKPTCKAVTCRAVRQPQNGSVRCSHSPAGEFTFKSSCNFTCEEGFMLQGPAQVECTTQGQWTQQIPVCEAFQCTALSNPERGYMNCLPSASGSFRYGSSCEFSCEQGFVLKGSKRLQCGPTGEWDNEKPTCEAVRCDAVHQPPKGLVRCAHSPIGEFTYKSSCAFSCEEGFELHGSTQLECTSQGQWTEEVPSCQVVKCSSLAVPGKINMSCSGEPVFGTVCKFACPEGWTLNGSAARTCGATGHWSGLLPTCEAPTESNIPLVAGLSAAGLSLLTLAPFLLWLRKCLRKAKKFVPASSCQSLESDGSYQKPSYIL
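Read-out basis: % PE-positive cells; Test system: HUVEC primary endothelial cells; Technique: immunofluorescence imaging; Dosing: single-point compound dose.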
C2C12 statin = suppressors of statin myotoxicity in C2C12 myotubes, primary screen, cell-based, single point, plate reader; rescue of ATP level, % at 7.49 µM; hit rate 0.78% among 330,000; C2C12 myotubes + simvastatin, ATP luminescence, 48 h; scaled: DMSO 0, geranylgeraniol control 100;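 active = mean ATP rescue above about 67%, or every replicate alone reaching that limit, limit read from the data, passing the limit was not always enough; inconclusive = no clear call, values can overlap the other calls; inactive = mean under the limit and some replicate under it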;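 also: myotubes were challenged with 10 µM simvastatin during compound exposure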
Each line names hits and unclear results; the compound was inactive in the other large screens. This is a sample that favours compounds with a hit; in the whole collection about 2.2% have one here.

CO[C@H]1CN(C)C(=O)c2cc(NS(=O)(=O)c3cn(C)cn3)ccc2OC[C@H](C)N(C)C[C@@H]1C	none (no result: DENV2 CPE rescue)
COc1ccc(C(=O)n2nc(-c3ccco3)nc2N)cc1	none (no result: DENV2 CPE rescue, E-sel inducer)
C[C@H](CO)N1C[C@H](C)[C@H](CN(C)S(=O)(=O)c2cccs2)Oc2ccc(NS(=O)(=O)c3ccc(F)cc3)cc2C1=O	none
CO[C@H]1CN(C)C(=O)c2cc(NS(C)(=O)=O)ccc2OC[C@H](C)N(S(C)(=O)=O)C[C@@H]1C	none
CCCCCCCCOc1ccc(C(=O)O)cc1	none (no result: DENV2 CPE rescue, E-sel inducer)
C[C@@H]1CN([C@@H](C)CO)C(=O)c2cc(NC(=O)Cc3cn(C)c4ccccc34)ccc2O[C@@H]1CN(C)Cc1ccc(C(=O)Nc2ccccc2N)cc1	none
Cc1cc(C(=O)OCC(=O)Nc2cc(C(F)(F)F)ccc2N2CCOCC2)c(C)o1	C2C12 statin 94.0 (no result: DENV2 CPE rescue, E-sel inducer)
COC(=O)C(Cc1ccc(OC(=O)c2ccc(Cl)cc2)cc1)N1Cc2ccccc2C1=O (configuration not stated)	C2C12 statin 83.6 (no result: DENV2 CPE rescue, E-sel inducer)
Cc1ccc(S(=O)(=O)N2CCC3CC2c2cc(Cl)ccc23)cc1 (configuration not stated)	none
C[C@@H]1CN([C@@H](C)CO)C(=O)Cc2cc(NC(=O)Nc3ccccc3)ccc2O[C@H]1CN(C)C	none
COc1ccccc1/C=C/C(=O)c1ccccc1	none (no result: C2C12 statin)
COc1ccc(OC)c(C2C(C(=O)Nc3ccccc3OC)=C(C)Nc3nc(CCCO)nn32)c1 (configuration not stated)	none
C[C@@H]1CN([C@H](C)CO)C(=O)c2cc(NS(=O)(=O)c3ccc(F)cc3)ccc2O[C@@H](C)CCCCO[C@@H]1CN(C)Cc1ccncc1	DENV2 CPE rescue 34 (no result: C2C12 statin)
Cc1ccc(NC(=O)c2cccc(OCc3c(C)noc3C)c2)cc1	C2C12 statin 105 (no result: DENV2 CPE rescue, E-sel inducer)
C[C@@H]1CN([C@@H](C)CO)C(=O)c2cc(NS(=O)(=O)c3ccc(Cl)cc3)ccc2O[C@@H]1CN(C)C(=O)Nc1ccccc1	none
CC(C)CC#Cc1ccc2c(c1)O[C@H](CN(C)Cc1cccc(F)c1)[C@@H](C)CN([C@@H](C)CO)S2(=O)=O	none (no result: E-sel inducer, C2C12 statin)
Cc1cccc(CN2C[C@]34C=C[C@@H](C[C@@H]3S2(=O)=O)O4)c1	DENV2 CPE rescue 48.1
COc1ccc(-c2[nH]ncc2CN(C)CCN2CCOCC2)cc1F	none (no result: E-sel inducer, C2C12 statin)
Cc1cc2oc(=O)cc(Cn3ccnc3)c2cc1O	none (no result: DENV2 CPE rescue, E-sel inducer)
O=C1NC(=O)c2cc([N+](=O)[O-])cc3cccc1c23	none (no result: E-sel inducer)
C[C@@H]1CN([C@@H](C)CO)C(=O)c2cccc(NS(C)(=O)=O)c2O[C@@H]1CN(C)C(=O)Nc1ccc(C(F)(F)F)cc1	none (no result: DENV2 CPE rescue, E-sel inducer)
O=C(C[C@H]1C=C[C@@H](NS(=O)(=O)c2ccc(F)cc2)[C@@H](CO)O1)NCc1ccncn1	none
N#C[C@H]1[C@@H](c2ccccc2C2=CCCC2)[C@H](CO)N1C(=O)C1CCC1	none (no result: C2C12 statin)
CCCNC(=O)N(C)C[C@@H]1Oc2cc(C#CC3CC3)ccc2S(=O)(=O)N([C@H](C)CO)C[C@@H]1C	none (no result: DENV2 CPE rescue)
Cc1nn2c3ccccc3n(CC(=O)c3cccs3)c2nc1=O	none (no result: E-sel inducer, C2C12 statin)
COc1ccc(C2(CNC(=O)CCC(=O)O)CCCC2)cc1	C2C12 statin 86 (no result: DENV2 CPE rescue, E-sel inducer)
Cc1cc(C(=O)Nc2cccc3c2O[C@H](CN(C)Cc2ccccc2)[C@H](C)CN([C@@H](C)CO)C3=O)n(C)n1	none
COc1ccc(NC(=O)Nc2ccc3c(c2)CC(=O)N([C@@H](C)CO)C[C@H](C)[C@@H](CN(C)C(=O)Nc2ccc(F)cc2)O3)cc1	none
S=C(c1ccc(-c2ccc(Cl)c(Cl)c2)o1)N1CCOCC1	none (no result: DENV2 CPE rescue, E-sel inducer)
COc1ccc(S(=O)(=O)N2[C@@H]3CNC[C@H]2C3c2ccc(-c3cccc(C)c3)cc2)cc1 (some centres not stated)	none (no result: C2C12 statin)
O=C(c1ccc(CNc2c(N3CCCC3)c(=O)c2=O)cc1)N1CCN(C2CCCCC2)CC1	DENV2 CPE rescue 78
CSc1ccc(C(C(C(=O)c2cccs2)N2CCOCC2)N2CCOCC2)cc1 (configuration not stated)	C2C12 statin 77.4 (no result: DENV2 CPE rescue, E-sel inducer)
C[C@@H]1CN([C@H](C)CO)C(=O)c2cccc(NC(=O)Nc3ccc4c(c3)OCO4)c2O[C@@H]1CN(C)Cc1ccc(-c2ccccc2)cc1	none (no result: C2C12 statin)
O=C(CNC(=O)c1ccc(Cl)cc1)NNC(=O)c1ccc(Br)cc1	none
CO[C@H]1CN(C)C(=O)c2ccc(NC(=O)Cc3ccccc3)cc2OC[C@@H](C)N(C(C)=O)C[C@@H]1C	none
C[C@@H]1CN([C@@H](C)CO)C(=O)c2cc(NC(=O)CCCN(C)C)ccc2O[C@@H](C)CCCCO[C@H]1CN(C)S(=O)(=O)c1ccccc1	none (no result: C2C12 statin)
N#C[C@H]1[C@@H](c2ccccc2C2=CCCCC2)[C@H](CO)N1C(=O)CN1CCOCC1	DENV2 CPE rescue 43 (no result: C2C12 statin)
COc1ccc(CNC(=O)CCC(=O)c2ccccc2)cc1	none
COCCNC(=O)C[C@@H]1C[C@H]2c3cc(NC(=O)Nc4ccc(OC)cc4)ccc3O[C@H]2[C@H](CO)O1	DENV2 CPE rescue 23
Cc1ccc(S(=O)(=O)N(C)C[C@@H]2OCCCC[C@@H](C)Oc3ccc(NC(=O)CCCN(C)C)cc3C(=O)N([C@H](C)CO)C[C@@H]2C)cc1	none (no result: E-sel inducer, C2C12 statin)
O=C(N[C@@H]1CC[C@@H](CCn2cc(-c3ccccn3)nn2)O[C@@H]1CO)c1ccncc1	DENV2 CPE rescue inconclusive
C[C@H]1CCCCO[C@@H](CN(C)Cc2ccc(C(F)(F)F)cc2)[C@@H](C)CN([C@@H](C)CO)C(=O)c2cc(NS(=O)(=O)c3ccc(F)cc3)ccc2O1	none (no result: C2C12 statin)
O=[N+]([O-])c1ccc(NN=Cc2cccc(O)c2)nc1	none
C[C@H](NC(=O)C[C@@H]1C[C@H]2c3cc(NC(=O)CN(C)C)ccc3O[C@H]2[C@H](CO)O1)c1ccccc1	DENV2 CPE rescue inconclusive
O=C1CC(c2ccccc2)Oc2cc(O)cc(O)c21 (configuration not stated)	DENV2 CPE rescue 70 (no result: E-sel inducer)
N#Cc1ccccc1/C=N/Nc1nc(-c2ccccc2)c2cc(Br)ccc2n1	C2C12 statin 98.9 (no result: DENV2 CPE rescue, E-sel inducer)
C[C@H](CO)N1C[C@H](C)[C@@H](CN(C)C(=O)Nc2ccc3c(c2)OCO3)Oc2ccc(NC(=O)C3CC3)cc2CC1=O	DENV2 CPE rescue 54.3
O=[N+]([O-])c1ccc2c(c1)CO[C@@]21O[C@H](CCO)C[C@H](O)[C@H]1O	E-sel inducer 64.9
COc1ccc(NC(=O)N[C@H]2CC[C@H](CCNC(=O)c3cc(Cl)cc(Cl)c3)O[C@H]2CO)cc1	none
C[C@H]1CCCCO[C@H](CN(C)C(=O)Nc2ccc(C(F)(F)F)cc2)[C@@H](C)CN([C@@H](C)CO)C(=O)c2cc(NS(=O)(=O)c3cccs3)ccc2O1	none
CC1CN(C(=S)SCCN2Cc3ccccc3C2=O)CC(C)O1 (configuration not stated)	none (no result: E-sel inducer, C2C12 statin)
COc1ccc2c3c(n(C)c2c1)[C@H](CO)N(C(=O)Nc1ccc(F)cc1)CC31CCN(C(=O)c2ccc3c(c2)OCO3)CC1	none (no result: C2C12 statin)
O=C1c2ccccc2CN1CCSC(=S)N1CCOCC1	DENV2 CPE rescue 21.0 (no result: E-sel inducer, C2C12 statin)
